This note sets out measurements from the EternaBench riboswitch data.

The data set concerns MS2 coat protein. The data set can be described thus: apparent Kd, MS2 coat protein; higher = weaker binding; RNA-MaP array; FMN 200 µM where present. Put shortly:
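Two titrations, one without ligand and one with constant ligand, were run with SNAP-549-labelled MS2 coat protein from 0.7 or 1.5 nM, doubling to 3 µM. The targets were designs transcribed by stalled E. coli RNA polymerase on Illumina sequencing-chip clusters, in 100 mM Tris-HCl pH 7.5, 80 mM KCl, 4 mM MgCl2, BSA, DTT, yeast tRNA and Tween-20. The apparent Kd is the median of filtered per-cluster binding-curve fits, with green signal normalised to red-channel RNA signal and control-cluster median Fmax.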

The mark [1] stands for this setting: designed as: OFF switch for flavin mononucleotide, no ligand.
Setting [2] is: ligand present: flavin mononucleotide, designed as: OFF switch for flavin mononucleotide.
Where [3] appears, read: designed as: ON switch for flavin mononucleotide, no ligand.
[4] abbreviates: ligand present: flavin mononucleotide, designed as: ON switch for flavin mononucleotide.

With “AAAAAACAUGAGGAUCACCCAUGUGAGGAUAUCGAGAAGAAGAAGAAGAAGAAGAGAACGAGAAGGCACAAAAA”, the “apparent Kd” value by setting is: under setting [1], 0.0474 µM; under setting [2], 0.0515 µM.

In the case of “GGGUAGGUAGGAUAUGCGUGCAGGGUGUCUUCCAAUGAUCAACAUGAGGAUCACCCAUGUAGAAGGAUCGAGCU”, the “apparent Kd” value reads like this: under setting [1], 0.331 µM; under setting [2], 0.319 µM.

Take “AAUUAGUGAGGAUAUUUUAACAGUGGCAGUAGCCAGUGCAUGAAGAAGGCACAUGAGGAUCACCCAUGUUAUAA”: the “apparent Kd” value under setting [1] is 0.101 µM and the “apparent Kd” value under setting [2] was determined as 0.0915 µM.

Consider “GGUACCAACACAGGAUAUGCAAUCCUUUGGGUUGCAGAAGGGUGAAAACAUGAGGAUCACCCAUGUGGUACCGGGCGUGAGCCC”, for which the “apparent Kd” value under setting [3] was 0.473 µM and the “apparent Kd” value under setting [4] was found to be 0.0398 µM.

For the sequence “CCACGUCACAUUUACAUGAGGAUCACCCAUGUCGAAAGACAUGAGGAUAUGCUACCUAAUUGGUAGCAGAAGGCAUGGACGUGG”, the “apparent Kd” value reads like this: under setting [3], 0.203 µM; under setting [4], 0.284 µM.

With “CCCUCACAUGAGGAUCACCCAUGUCAGGAUAUUCGGCGGUCAAUUGACCGCCUUAAAGGAAGAAGGGACGUAAA”, the “apparent Kd” value turned out to be 0.0127 µM under setting [1] and 0.0189 µM under setting [2].

With “GGUACUCAAAGAGUACCAAUAUGAACAUGAGGAUCACCCAUGUAGGAUAUGCUACUCAAAGAGUAGCAGAAGGAUAUGUGUCUA”, the “apparent Kd” value reads like this: under setting [1], 0.0196 µM; under setting [2], 0.0212 µM.

Regarding “AGGAUUAAAGGGAAUAACAUGAGGAUCACCCAUGUAUGGGAGAGAAGGCAUAUCGGAGGACGAUAUGAGGAUAUUUAAAAUUUA”, the “apparent Kd” value under setting [3] is 0.121 µM and the “apparent Kd” value under setting [4] was found to be 0.0383 µM.

In the case of “CUGACGAUGUAAGGAUAUGCUGAGGAUAACUCAGCAGAAGGUACAUGAGGAUCACCCAUGUAACGUCAGAAUAAUAAUAAUAAU”, the “apparent Kd” value was 0.0126 µM under setting [1] and 0.0231 µM under setting [2].

On to “UGUCGGAGCAGAGGAUAUUACAUGAGGAUCACCCAUGUAUGAACCAAUAGCUGGAAACAGCAAUUUAAGAAGGCUGCUCCGACA”, for which the “apparent Kd” value by setting is: under setting [1], 0.00528 µM; under setting [2], 0.00496 µM.

Regarding “GGAGCCGGCACCGAGGAUAUUCAUAUUAAAACAUGAGGAUCACCCAUGUAGGCCAGAAGGCCUUGGGAGAAGGCGGAUCGGCUCG”, the “apparent Kd” value was 0.611 µM under setting [3] and 0.0384 µM under setting [4].

“UGUGGGAGUCAGAAGGAGUAUUCUACAUGAGGAUCACCCAUGUCUGGUGCUAGGAUAUGGGUCUGGGCGGACUAAGGUCUCGUA”: the “apparent Kd” value runs as follows: under setting [3], 0.444 µM; under setting [4], 0.243 µM.

With “GAGAUGACAGUCAGGAUAUCUGUAGGGCGGACUUAAGAGAAGGGACAUGAGGAUCACCCAUGUGUGAUUGGUUU”, the “apparent Kd” value runs as follows: under setting [1], 0.266 µM; under setting [2], 0.347 µM.

On to “CAUUAUGUUGAGGAUAUGCGCCGGCUCGCUGGCACAGAAGGCGACACAUGAGGAUCACCCAUGUCAGUUCGCGA”, for which the “apparent Kd” value is, setting by setting: under setting [1], 0.0122 µM; under setting [2], 0.0148 µM.

“UGGUACUAGGGAGGAUAUAGGAAGAUACAUGAGGAUCACCCAUGUUUAAGAAUGCCGAGAGGCAACUAGAAGGCCCUAGUACCU”: the “apparent Kd” value came out at 0.005 µM under setting [3] and 0.00474 µM under setting [4].

Consider “GGAUCAGAUGAGGAUAUUCGUUGUAUAACAACAGGAGAAGGCAUCACAUGAGGAUCACCCAUGUUCUACCUUCC”, for which the “apparent Kd” value reads like this: under setting [1], 0.0141 µM; under setting [2], 0.0158 µM.

On to “UGAUAUGUAGUAGGAUAUCAGGUUACAUGAGGAUCACCCAUGUUAGAUUGGUGGAUAGAUGUUGAUGAGAAGGACUUUUGAGUU”, for which the “apparent Kd” value turned out to be 0.0796 µM under setting [1] and 0.101 µM under setting [2].

Consider “UUAGAUAGGUCAGGAUAUCGAUUAUUGUAUAGUAUGAUUUACAUGAGGAUCACCCAUGUUAAAUACGAGAAGGGACGUUAGAUU”, for which the “apparent Kd” value reads like this: under setting [1], 0.0265 µM; under setting [2], 0.019 µM.

Take “UCACGUCGCCAAGGAUAUACCCGAAGAUCCAUGGUAGAAGGUGGUGACAUGAGGAUCACCCAUGUCCGCGCGGACAAGUGUGCU”: the “apparent Kd” value by setting is: under setting [1], 0.066 µM; under setting [2], 0.0147 µM.

Regarding “UCUGCCGCCGUGAGGAUAUGCCCAAAAAAACGCGGGCAGAAGGCACAUGAGGAUCACCCAUGUCCCGCGGUUUU”, the “apparent Kd” value reads like this: under setting [1], 0.0195 µM; under setting [2], 0.0341 µM.

For “UCAGCGGUGCAAGGAUAUAACACAAUUGUCCUUAGUCGAGACGAGUGACAUGAGGAUCACCCAUGUUAGAAGGUGUCCUGCUGG”, the “apparent Kd” value under setting [1] was determined as 0.072 µM and the “apparent Kd” value under setting [2] amounted to 0.326 µM.

On to “AAAAAACAUGAGGAUCACCCAUGUUAGGAUAUGCUAUGGAAAAUAAAAAAUAAACAUAGCAGAAGGAACAAAAA”, for which the “apparent Kd” value worked out at 0.0434 µM under setting [1] and 0.0489 µM under setting [2].

For the sequence “GGACAUGAGGAUCACCCAUGUUCUCCAGAAGGCCGUACAUUUAAAAGUGGAUGGAUUAGUGUUGCGGAGGAUAUGGAGGUGCAA”, the “apparent Kd” value reads like this: under setting [3], 0.0771 µM; under setting [4], 0.0167 µM.

Take “UGGUCGGAGACAGGAUAUGUGACUGCAUAGUGCACAGAAGGGUCUACAUGAGGAUCACCCAUGUCACCGAACACCAAACAACAA”: the “apparent Kd” value by setting is: under setting [3], 0.412 µM; under setting [4], 0.0413 µM.

Regarding “AUUCCCAACCAGAAGGACAUGAGGAUCACCCAUGUAGGAUAUGGGUGGGUGACCCGAACUUGGACGACAUCACAAUUCUCACAC”, the “apparent Kd” value was 0.0556 µM under setting [3] and 0.00949 µM under setting [4].

“GUAGCAUACCGAGGAUAUUCUGGGCUUAAAUAAACAUGAGGAUCACCCAUGUGGCGAAAGCCUAGGGAGAAGGCGGAAUGCUAC”: the “apparent Kd” value is 0.0137 µM under setting [3] and 0.013 µM under setting [4].

In the case of “GAUCUGACAGGAUAUACAUGAGGAUCACCCAUGUGCGAGCUAGCGAAAGCUAGCUCAGGUAGAAGGGUCAGAUC”, the “apparent Kd” value by setting is: under setting [1], 0.012 µM; under setting [2], 0.0164 µM.

As for “AUGGAUAUCACAGGAUAUGCUAUGGAUACCAUAGCAGAAGGGUGAUCCAUCCUAUGUGAACACAUGAGGAUCACCCAUGUGUCC”, the “apparent Kd” value was 0.0984 µM under setting [3] and 0.0179 µM under setting [4].

For “UACGUACAGAAGAACGCCGGGUCCAGAAGGGACAUGAGGAUCACCCAUGUACCGUUGAUUGCUUGUCAGGAUAUGGACCCGGCC”, the “apparent Kd” value came to 0.00632 µM under setting [1] and 0.0218 µM under setting [2].

As for “AUUGAGUGAGGAUAUCCCGCUGCCGUGCGACCAUGGAGCUGGGAGAAGGCACAUGAGGAUCACCCAUGUGAGUU”, the “apparent Kd” value under setting [1] is 0.0193 µM and the “apparent Kd” value under setting [2] is 0.045 µM.

As for “AAAAGGGCAGGAUAUACAUGAGGAUCACCCAUGUGAAAAAAAAAAAAAAAAAAAAAGUGUAGAAGGGUCAAAAA”, the “apparent Kd” value stood at 0.074 µM under setting [1] and 0.076 µM under setting [2].

In the case of “UUACUCAUGUAAGGAUAUGCAGCCGUUUCGGUUGCAGAAGGUACUAUAAUACAUGAGGAUCACCCAUGUCUUUUUAAUUUUUAC”, the “apparent Kd” value by setting is: under setting [3], 0.0679 µM; under setting [4], 0.0312 µM.

“AAAAAACAUGAGGAUCACCCAUGUAAUAAAACGUCAGGAUAUUGAUUUUAUUAUUUAUUACAAGAAGGGACAAAAA”: the “apparent Kd” value by setting is: under setting [3], 0.133 µM; under setting [4], 0.0576 µM.

Turning to “AAUAUGAGCUGGUUUAAAUCCGAAACAUGAGGAUCACCCAUGUAGGAUAUCAGCACGAUAAGUGCUGAGAAGGACAUCCAGCUC”, the “apparent Kd” value reads like this: under setting [1], 0.0156 µM; under setting [2], 0.015 µM.

For “UUAAUAAUACAAGGAUAUCUAUUGUUCUUAAGACAUACAUGAGGAUCACCCAUGUUAAUAUAUAUAGAGAAGGUGUAUUUUCAG”, the “apparent Kd” value under setting [3] amounted to 0.0272 µM and the “apparent Kd” value under setting [4] amounted to 0.02 µM.

As for “CCGCAAAUGCAGGAUAUCGUAUCGGAUACGAUACGAGAAGGGCAAACAUGAGGAUCACCCAUGUGUCCUAGCGG”, the “apparent Kd” value reads like this: under setting [1], 0.015 µM; under setting [2], 0.0267 µM.

In the case of “CGACUGUGAGGAUAUGGUGAGUAGUGCCUGAGCGCUGCUCACCAGAAGGCACAUGAGGAUCACCCAUGUAUAGC”, the “apparent Kd” value was determined as 0.0417 µM under setting [1] and 0.165 µM under setting [2].

For the sequence “AUGCUUCACACAGGAUAUACAUGAGGAUCACCCAUGUGUCCUCCGUAAUUGACACCAAUUACGCUGUAGAAGGGUGUGAAGCAU”, the “apparent Kd” value is 0.258 µM under setting [1] and 0.188 µM under setting [2].

Turning to “GAGUGGAGGAGAGGAUAUACAAUGAUAAUCACUGUAGAAGGUUCUAACAUGAGGAUCACCCAUGUAGGACUAUUCCUGAGAGUU”, the “apparent Kd” value under setting [3] was determined as 0.0129 µM and the “apparent Kd” value under setting [4] came to 0.0103 µM.

Take “UUAACUCAUGUAGGAUAUGCAUGGCGAAGCUACGCAGAAGGACAUGAGGAUCACCCAUGUUCUAGCGUCUGGAAACAGAUGCAA”: the “apparent Kd” value stood at 0.0679 µM under setting [1] and 0.359 µM under setting [2].

For “CUUGUGUUAGGAUAUGCGUUUCCGGUACGUCACCGGAUCUGGCAGAAGGGACAUGAGGAUCACCCAUGUUUGGC”, the “apparent Kd” value reads like this: under setting [1], 0.0466 µM; under setting [2], 0.0303 µM.

Regarding “AAGCGACGAGGAUAUCGGUGGCUGAACAUGAGGAUCACCCAUGUGAACCGAUGGCAGUGUCGAGAAGGUGUUGAGU”, the “apparent Kd” value worked out at 0.0139 µM under setting [1] and 0.0161 µM under setting [2].

On to “CAGCAAUGUAAGAAGGUAUUUAUUAUUAUAUUAUAAGGAUAUUACAUGAGGAUCACCCAUGUAUGAACCAAUAGCUGAAUUAUA”, for which the “apparent Kd” value under setting [1] amounted to 0.0061 µM and the “apparent Kd” value under setting [2] turned out to be 0.00588 µM.

Consider “UUCCUGUCAGGAUAUGACUAGAGGCACGAAAGUGUGUUUAGUUAGAAGGGACAUGAGGAUCACCCAUGUAGUCC”, for which the “apparent Kd” value worked out at 0.0233 µM under setting [1] and 0.0362 µM under setting [2].

For the sequence “CGGAUGUGAGGAUAUACAUGAGGAUCACCCAUGUGAGCCAGCUAGCUGACUGGCUCGUGUAGAAGGCACGUCUG”, the “apparent Kd” value was 0.0155 µM under setting [1] and 0.0289 µM under setting [2].

With “GUCUCGUCAGGAUAUGACGCUACAUUUUCUUUUUAGAAGAGUCAGAAGGGACAUGAGGAUCACCCAUGUGAUUC”, the “apparent Kd” value under setting [1] was found to be 0.43 µM and the “apparent Kd” value under setting [2] is 0.596 µM.

Consider “CUUCUGUGAGGAUAUGUUAGCUCCCAGAAUGUCGCUGGGAGACAGAAGGCACAUGAGGAUCACCCAUGUGGGCG”, for which the “apparent Kd” value is, setting by setting: under setting [1], 0.0352 µM; under setting [2], 0.175 µM.

Take “GGGUGACAUGAGGAUCACCCAUGUCAGGAUAUUGAGCUUGAGCUGAAAAGUUCGAGUUCGAGAAGGGACUGCCC”: the “apparent Kd” value reads like this: under setting [1], 0.052 µM; under setting [2], 0.229 µM.

By apparent Kd is commonly meant a dissociation constant that holds for the conditions of the assay.
